≈ marks a conversion by molar mass, not a printed value. Calls of active or inactive are those of the source. The rule behind the calls is not given here.
How the values were obtained:
Format in all cases: functional
[1] = system: Shigella dysenteriae; experiment: Antibacterial activity against Shigella dysenteriae after 72 hrs
Outline: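 MIC by agar dilution: compound-containing nutrient agar was set and surface-dried, then streaked with overnight broth culture of the clinical isolate. Incubated at 37 °C for up to 72 h and scored for presence or absence of growth. Streptomycin was the reference.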

[2] = system: Pseudomonas fluorescens; experiment: Antibacterial activity against Pseudomonas fluorescens NCIB 3756 after 24 hrs by agar well diffusion method
Outline: (§1)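 Agar well diffusion. Clinical isolates were first checked for viability, then grown in nutrient broth for 8 h at 37 °C. About 0.2 ml of broth culture was mixed into 18 ml molten diagnostic sensitivity test agar cooled to 45 °C and poured into plates. Compounds in DMSO went into bored wells, with streptomycin as reference. Plates stood 1 h for diffusion, then were incubated upright at 37 °C for 24 h. Clear inhibition zones were read in mm.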

[3] = system: Bacillus subtilis; experiment: Antibacterial activity against Bacillus subtilis NCIB 3610 after 72 hrs; conditions: NCIB 3610, 72 h
Outline: (§2)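 MIC by the Russell and Furr method, run on selected Gram-positive and Gram-negative strains. Once the agar had set and its surface had dried, nutrient agar plates were streaked with overnight broth cultures. They were incubated at 37 °C for up to 72 h and scored for presence or absence of growth.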

[4] = system: Staphylococcus aureus; experiment: Antibacterial activity against Staphylococcus aureus NCIB 8588 after 72 hrs; outline: as §2
[5] = system: Bacillus cereus; experiment: Antibacterial activity against Bacillus cereus NCIB 6349 after 24 hrs by agar well diffusion method; outline: as §1
[6] = system: Bacillus anthracis; experiment: Antibacterial activity against Bacillus anthracis after 72 hrs
[7] = system: Bacillus subtilis; experiment: Antibacterial activity against Bacillus subtilis NCIB 3610 after 24 hrs by agar well diffusion method; outline: as §1
[8] = system: Shigella dysenteriae; experiment: Antibacterial activity against Shigella dysenteriae after 24 hrs by agar well diffusion method
[9] = system: Escherichia coli; experiment: Antibacterial activity against Escherichia coli NCIB 86 after 24 hrs by agar well diffusion method; outline: as §1
[10] = system: Geobacillus stearothermophilus; experiment: Antibacterial activity against Bacillus stearothermophilus NCIB 8222 after 72 hrs; conditions: NCIB 8222, 72 h; outline: as §2
[11] = system: Bacillus anthracis; experiment: Antibacterial activity against Bacillus anthracis after 24 hrs by agar well diffusion method
[12] = system: Candida albicans; experiment: Antifungal activity against Candida albicans after 3 days by agar well diffusion method
[13] = system: Staphylococcus aureus; experiment: Antibacterial activity against Staphylococcus aureus NCIB 8588 after 24 hrs by agar well diffusion method; outline: as §1
[14] = system: Klebsiella pneumoniae; experiment: Antibacterial activity against Klebsiella pneumoniae NCIB 418 after 72 hrs; outline: as §2
[15] = system: Klebsiella pneumoniae; experiment: Antibacterial activity against Klebsiella pneumoniae NCIB 418 after 24 hrs by agar well diffusion method; outline: as §1
[16] = system: Escherichia coli; experiment: Antibacterial activity against Escherichia coli NCIB 86 after 72 hrs; outline: as §2
[17] = system: Bacillus cereus; experiment: Antibacterial activity against Bacillus cereus NCIB 6349 after 72 hrs; conditions: NCIB 6349, 72 h; outline: as §2
[18] = system: Geobacillus stearothermophilus; experiment: Antibacterial activity against Bacillus stearothermophilus NCIB 8222 after 24 hrs by agar well diffusion method; outline: as §1
[19] = system: Pseudomonas aeruginosa; experiment: Antibacterial activity against Pseudomonas aeruginosa NCIB 950 after 24 hrs by agar well diffusion method; outline: as §1

| Compound | MIC [1] | inhibition zone (IZ) [2] | MIC [3] | MIC ([4]; NCIB 8588, 72 h) | inhibition zone (IZ) [5] | MIC [6] | inhibition zone (IZ) [7] | inhibition zone (IZ) [8] | inhibition zone (IZ) [9] | MIC [10] | inhibition zone (IZ) [11] | inhibition zone (IZ) [12] | inhibition zone (IZ) [13] | inhibition zone (IZ) [15] | MIC [17] | inhibition zone (IZ) [18] | inhibition zone (IZ) [19] | MIC ([14]; NCIB 418, 72 h) | MIC ([16]; NCIB 86, 72 h) | other results |
| --- | --- | --- | --- | --- | --- | --- | --- | --- | --- | --- | --- | --- | --- | --- | --- | --- | --- | --- | --- | --- |
| CN[C@@H]1[C@H](O[C@H]2[C@H](O[C@H]3[C@H](O)[C@@H](O)[C@H](N=C(N)N)[C@@H](O)[C@@H]3N=C(N)N)O[C@@H](C)[C@]2(O)C=O)O[C@@H](CO)[C@H](O)[C@H]1O [STREPTOMYCIN] | 15.6 µg/mL (≈ 26.8 µM) | 30 mm | 15.6 µg/mL (≈ 26.8 µM) | 7.8 µg/mL (≈ 13.4 µM) | 28 mm | 31.3 µg/mL (≈ 53.8 µM) | 20 mm | 22 mm | 0 mm | 7.8 µg/mL (≈ 13.4 µM) | 18 mm | inactive | 21 mm | 0 mm | 7.8 µg/mL (≈ 13.4 µM) | 23 mm | 0 mm | – | – | MIC [14]: inactive; MIC [16]: inactive |
| NNc1nc2ccccc2[nH]c1=O | 125 µg/mL (≈ 710 µM) | 0 mm | 15.6 µg/mL (≈ 88.5 µM) | 125 µg/mL (≈ 710 µM) | 28 mm | 15.6 µg/mL (≈ 88.5 µM) | 20 mm | 22 mm | 25 mm | 15.6 µg/mL (≈ 88.5 µM) | 24 mm | 18 mm | 24 mm | 10 mm | 15.6 µg/mL (≈ 88.5 µM) | 15 mm | 15 mm | 125 µg/mL (≈ 710 µM) | 15.6 µg/mL (≈ 88.5 µM) | – |
| CC/C(C)=N\Nc1nc2ccccc2[nH]c1=O | inactive | 0 mm | 31.3 µg/mL (≈ 136 µM) | 15.6 µg/mL (≈ 67.7 µM) | 25 mm | 62.5 µg/mL (≈ 271 µM) | 16 mm | 0 mm | 21 mm | 31.3 µg/mL (≈ 136 µM) | 12 mm | 22 mm | 19 mm | 19 mm | 7.8 µg/mL (≈ 33.9 µM) | 17 mm | 0 mm | 62.5 µg/mL (≈ 271 µM) | 31.3 µg/mL (≈ 136 µM) | – |
| O=c1[nH]c2ccccc2nc1NN=C1c2ccccc2Cc2ccccc21 | inactive | 0 mm | 31.3 µg/mL (≈ 88.8 µM) | 15.6 µg/mL (≈ 44.3 µM) | 25 mm | 31.3 µg/mL (≈ 88.8 µM) | 12 mm | 0 mm | 20 mm | 15.6 µg/mL (≈ 44.3 µM) | 14 mm | 9 mm | 14 mm | 21 mm | 7.8 µg/mL (≈ 22.1 µM) | 18 mm | 15 mm | 7.8 µg/mL (≈ 22.1 µM) | 15.6 µg/mL (≈ 44.3 µM) | – |
| CC(C)=NNc1nc2ccccc2[nH]c1=O | 31.3 µg/mL (≈ 145 µM) | 0 mm | 7.8 µg/mL (≈ 36.1 µM) | 62.5 µg/mL (≈ 289 µM) | 24 mm | 62.5 µg/mL (≈ 289 µM) | 30 mm | 13 mm | 30 mm | 7.8 µg/mL (≈ 36.1 µM) | 14 mm | 31 mm | 12 mm | 12 mm | 15.6 µg/mL (≈ 72.1 µM) | 30 mm | 0 mm | 15.6 µg/mL (≈ 72.1 µM) | 7.8 µg/mL (≈ 36.1 µM) | – |
| O=c1[nH]c2ccccc2nc1NN=C1CCCC1 | 62.5 µg/mL (≈ 258 µM) | 10 mm | 31.3 µg/mL (≈ 129 µM) | – | 20 mm | 125 µg/mL (≈ 516 µM) | 12 mm | 12 mm | 17 mm | 62.5 µg/mL (≈ 258 µM) | 10 mm | 29 mm | 0 mm | 14 mm | 15.6 µg/mL (≈ 64.4 µM) | 14 mm | 0 mm | 15.6 µg/mL (≈ 64.4 µM) | 31.3 µg/mL (≈ 129 µM) | MIC [4]: inactive |
| O=c1[nH]c2ccccc2nc1N/N=C1\CCCCC1Cl (stereo unspecified) | inactive | 9 mm | 15.6 µg/mL (≈ 53.7 µM) | 62.5 µg/mL (≈ 215 µM) | 12 mm | 31.3 µg/mL (≈ 108 µM) | 16 mm | 0 mm | 12 mm | 31.3 µg/mL (≈ 108 µM) | 14 mm | 15 mm | 12 mm | 13 mm | 31.3 µg/mL (≈ 108 µM) | 14 mm | 0 mm | 31.3 µg/mL (≈ 108 µM) | 62.5 µg/mL (≈ 215 µM) | – |
| C/C(=N\Nc1nc2ccccc2[nH]c1=O)c1cc2cc(Br)ccc2oc1=O | inactive | 0 mm | 7.8 µg/mL (≈ 18.3 µM) | 62.5 µg/mL (≈ 147 µM) | 15 mm | 62.5 µg/mL (≈ 147 µM) | 30 mm | 0 mm | 18 mm | 7.8 µg/mL (≈ 18.3 µM) | 16 mm | 21 mm | 14 mm | 18 mm | 62.5 µg/mL (≈ 147 µM) | 29 mm | 0 mm | 62.5 µg/mL (≈ 147 µM) | 62.5 µg/mL (≈ 147 µM) | – |
| O=C1Nc2ccc(Cl)cc2/C1=N/Nc1nc2ccccc2[nH]c1=O | 62.5 µg/mL (≈ 184 µM) | 0 mm | 15.6 µg/mL (≈ 45.9 µM) | 7.8 µg/mL (≈ 23 µM) | 28 mm | 15.6 µg/mL (≈ 45.9 µM) | 20 mm | 10 mm | 19 mm | 7.8 µg/mL (≈ 23 µM) | 20 mm | 18 mm | 25 mm | 20 mm | 7.8 µg/mL (≈ 23 µM) | 24 mm | 0 mm | 7.8 µg/mL (≈ 23 µM) | 15.6 µg/mL (≈ 45.9 µM) | – |

— ChEMBL document CHEMBL1157693, “Microwave assisted synthesis and antimicrobial activity of 2-quinoxalinone-3-hydrazone derivatives” (2010)
